Measurements taken from ChEMBL document CHEMBL4602735, “Discovery of (1H-Pyrazolo[3,4-c]pyridin-5-yl)sulfonamide Analogues as Hepatitis B Virus Capsid Assembly Modulators by Conformation Constraint” (J Med Chem, 2020).
Values belong to the molecule of their own block, whether it stands above or below them. Activity calls are given as the source filed them. The rule behind the calls is not given here.

Tests used:
Hepatitis B virus [1] = test: Antiviral activity against HBV infected in human HepAD38 cells assessed as reduction in viral DNA levels incubated for 6 days by PCR analysis; assay type: functional, organism-based; conditions: HePAD38, 144 h
[2] = Cytotoxicity in human HepAD38 cells assessed as induction of cell killing; assay type: cell-based
[3] = Selectivity index, ratio of CC50 for cytotoxicity in human HepAD38 cells assessed as induction of cell killing to EC50 for antiviral activity against HBV infected in human HepAD38 cells assessed as reduction in viral DNA levels incubated for 6 days by PCR analysis; assay type: toxicity, cell-based; conditions: read-out: Ratio CC50/EC50
[4] = Intrinsic clearance in mouse liver microsomes; assay type: ADME, Microsome; conditions: read-out: CLH
Hepatitis B virus [5] = test: Inhibition of HBsAg secretion in HBV infected human HepG2.2.15 cells at 2 uM for 4 days by ELISA; assay type: functional, organism-based; conditions: HepG2 2.2.15
Summary of the method: (§1)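 HepAD38 or HepG2.2.15 cells were treated at 2 µM for 4 days, with medium replaced every 2 days. Intracellular and extracellular DNA and RNA were quantified by qPCR or qRT-PCR, and HBeAg and HBsAg by ELISA. Results were compared with DMSO vehicle as mean ± SD, using a two-tailed t-test.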

Hepatitis B virus [6] = test: Inhibition of HBsAg secretion in HBV infected human HepAD38 cells at 2 uM for 4 days by ELISA; assay type: functional, organism-based; summary of the method: as §1
Hepatitis B virus [7] = test: Antiviral activity against HBV infected in human HepAD38 cells assessed as inhibition of intracellular viral RNA accumulation at 2 uM for 4 days by qPCR or qRT-PCR relative to control; assay type: functional, organism-based; summary of the method: as §1
Hepatitis B virus [8] = test: Antiviral activity against HBV infected in human HepG2.2.15 cells assessed as inhibition of intracellular viral RNA accumulation at 2 uM for 4 days by qPCR or qRT-PCR relative to control; assay type: functional, organism-based; conditions: HepG2 2.2.15; summary of the method: as §1
Hepatitis B virus [9] = test: Antiviral activity against HBV infected in human HepAD38 cells assessed as inhibition of intracellular viral DNA accumulation at 2 uM for 4 days by qPCR or qRT-PCR relative to control; assay type: functional, organism-based; summary of the method: as §1
Hepatitis B virus [10] = test: Antiviral activity against HBV infected in human HepG2.2.15 cells assessed as inhibition of intracellular viral DNA accumulation at 2 uM for 4 days by qPCR or qRT-PCR relative to control; assay type: functional, organism-based; conditions: HepG2 2.2.15; summary of the method: as §1
Hepatitis B virus [11] = test: Antiviral activity against HBV infected in human HepG2.A64 cells containing reverse transcriptase L180M/T184L/M204V mutant assessed as reduction in viral replication incubated for 6 days by PCR analysis; assay type: functional, organism-based; conditions: HepG2.A64, 144 h
Summary of the method: (§2)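 Wild-type HBV replication measured in HepAD38 and HepG2.2.15 cells, lamivudine/entecavir-resistant HBV in HepG2.A64 cells (rtL180M+rtT184L+rtM204V) and multidrug-resistant HBV in HepG2.1403F cells (rtL180M+rtM204V+rtS202G+rtN236T). Read-out is reduction of HBV DNA. EC50 is reported as mean ± SD.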

Hepatitis B virus [12] = test: Antiviral activity against multidrug-resistant HBV infected in human HepG2.1403F cells assessed as reduction in viral replication incubated for 6 days by PCR analysis; assay type: functional, organism-based; conditions: 144 h; summary of the method: as §2
Hepatitis B virus [13] = test: Antiviral activity against HBV infected in human HepG2.2.15 cells assessed as reduction in viral DNA levels incubated for 6 days by PCR analysis; assay type: functional, organism-based; conditions: HepG2 2.2.15, 144 h
[14] = Cytotoxicity in human HepG2 cells assessed as induction of cell killing; assay type: cell-based
Hepatitis B virus [15] = test: Antiviral activity against HBV infected in human HepG2.2.15 cells; assay type: functional, organism-based; conditions: HepG2 2.2.15
[16] = Solubility in water at 1 mg at 25 degC by HPLC analysis; assay type: physicochemical
Summary of the method: (§3)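 Solubility determined in water or 0.067 M phosphate buffer at pH 5.8, 6.8 and 7.4. Values are reported in mg/mL; ND means below the detection limit.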

[17] = Solubility in pH 5.8 phosphate buffer at 1 mg at 25 degC by HPLC analysis; assay type: physicochemical; summary of the method: as §3
[18] = Solubility in pH 6.8 phosphate buffer at 1 mg at 25 degC by HPLC analysis; assay type: physicochemical; conditions: phosphate buffer, read-out: solubility; summary of the method: as §3
[19] = Solubility in pH 7.4 phosphate buffer at 1 mg at 25 degC by HPLC analysis; assay type: physicochemical; summary of the method: as §3
Hepatitis B virus [20] = test: Antiviral activity against HBV genotype D in hydrodynamic injection-based C57BL/6 mouse model of HBV infection assessed as inhibition of HBV replication at 50 mg/kg, po dosed once daily for 7 days by real-time PCR analysis; assay type: functional, organism-based
Hepatitis B virus [21] = test: Antiviral activity against HBV genotype D in hydrodynamic injection-based C57BL/6 mouse model of HBV infection assessed as inhibition of serum HBV DNA level at 50 mg/kg, po dosed twice daily for 7 days by real-time PCR analysis; assay type: functional, organism-based
Hepatitis B virus [22] = test: Antiviral activity against HBV genotype D in hydrodynamic injection-based C57BL/6 mouse model of HBV infection assessed as inhibition of liver HBV DNA level at 50 mg/kg, po dosed twice daily for 7 days by real-time PCR analysis; assay type: functional, organism-based
Hepatitis B virus [23] = test: Antiviral activity against HBV genotype D in hydrodynamic injection-based C57BL/6 mouse model of HBV infection assessed as inhibition of serum HBV DNA level at 100 mg/kg, po dosed twice daily for 7 days by real-time PCR analysis; assay type: functional, organism-based
Hepatitis B virus [24] = test: Antiviral activity against HBV genotype D in hydrodynamic injection-based C57BL/6 mouse model of HBV infection assessed as inhibition of liver HBV DNA level at 100 mg/kg, po dosed twice daily for 7 days by real-time PCR analysis; assay type: functional, organism-based
Hepatitis B virus [25] = test: Antiviral activity against HBV genotype D in hydrodynamic injection-based C57BL/6 mouse model of HBV infection assessed as inhibition of serum HBV DNA level at 200 mg/kg, po dosed twice daily for 7 days by real-time PCR analysis; assay type: functional, organism-based
Hepatitis B virus [26] = test: Antiviral activity against HBV genotype D in hydrodynamic injection-based C57BL/6 mouse model of HBV infection assessed as inhibition of liver HBV DNA level at 200 mg/kg, po dosed twice daily for 7 days by real-time PCR analysis; assay type: functional, organism-based
[27] = Half life in mouse plasma by HPLC analysis; assay type: ADME, cell-free
Summary of the method: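 Prodrug incubated in plasma at 37 °C, with percent remaining determined by HPLC to derive half-life.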

[28] = Stability in pH 7.4 buffer assessed as compound remaining level at 37 degC by HPLC analysis; assay type: physicochemical
Summary of the method: (§4)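 Prodrug incubated in buffer (0.1 M HCl, pH 5.8, 6.8 or 7.4) at 37 °C; percent of compound remaining determined by HPLC; remaining percentage reported after 3 h, stability meaning no hydrolysis after 2 h.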

[29] = Stability in pH 6.8 buffer assessed as compound remaining level at 37 degC by HPLC analysis; assay type: physicochemical; summary of the method: as §4
[30] = Stability in pH 7.4 buffer assessed as compound remaining level after 3 hrs at 37 degC by HPLC analysis; assay type: physicochemical; conditions: read-out: Stability; summary of the method: as §4
[31] = Stability in pH 5.8 buffer assessed as compound remaining level at 37 degC by HPLC analysis; assay type: physicochemical; summary of the method: as §4
Hepatitis B virus [32] = test: Antiviral activity against HBV infected in […] cells; assay type: functional, organism-based

Compound: O=S(=O)(c1cc2c(Nc3ccc(F)c(C(F)F)c3)nn(C3CC3)c2cn1)N1CCC(O)CC1
EC50 (Hepatitis B virus [1]): 71 nM | CC50 [2]: > 100000 nM | selectivity ratio at 144 h [3]: > 1410 | microsomal CLint [4]: 6.9 µL/min/mg | inhibition (Hepatitis B virus [5]): inactive | inhibition (Hepatitis B virus [6]): inactive | inhibition (Hepatitis B virus [7]): Active | inhibition (Hepatitis B virus [8]): Active | inhibition (Hepatitis B virus [9]): Active | inhibition (Hepatitis B virus [10]): Active | EC50 (Hepatitis B virus [11]): 2.2 nM | EC50 (Hepatitis B virus [12]): 13 nM | EC50 (Hepatitis B virus [13]): 42 nM | CC50 [14]: > 100000 nM

EC50 (Hepatitis B virus [15]): 53 nM
Compound: COC(=O)C1=C(C)NC(c2ncc(F)cc2F)=N[C@H]1c1ccc(F)cc1Cl

solubility [16]: 7900 µg/mL | solubility [17]: 7080 µg/mL | solubility [18]: 7690 µg/mL | solubility [19]: 230 µg/mL
Compound: CS(=O)(=O)O.CS(=O)(=O)O.Cc1cc(Nc2nn(C3CC3)c3cnc(S(=O)(=O)N4CCC(OC(=O)CN(C)C)CC4)cc23)ccc1F

Compound: Cc1cc(Nc2nn(C3CC3)c3cnc(S(=O)(=O)N4CCC(OC(=O)CN(C)C)CC4)cc23)ccc1F
Activity (Hepatitis B virus [20]): inactive | Activity (Hepatitis B virus [21]): Active | Activity (Hepatitis B virus [22]): Active | Activity (Hepatitis B virus [23]): Active | Activity (Hepatitis B virus [24]): Active | Activity (Hepatitis B virus [25]): Active | Activity (Hepatitis B virus [26]): Active

half-life [27]: 18 h | Stability [28]: Stable | Stability [29]: Unstable
Compound: Cc1cc(Nc2nn(C3CC3)c3cnc(S(=O)(=O)N4CCC(OC(=O)[C@@H](N)C(C)C)CC4)cc23)ccc1F.O=C(O)C(F)(F)F

solubility [16]: 6900 µg/mL | solubility [17]: 6750 µg/mL | solubility [18]: 40 µg/mL | solubility [19]: 16 µg/mL
Compound: Cc1cc(Nc2nn(C3CC3)c3cnc(S(=O)(=O)N4CCC(OC(=O)CN(C)C)CC4)cc23)ccc1F.Cl

half-life [27]: 0.52 h | remaining at 3 h [30]: 55.6% | Stability [29]: 80.2% | Stability [31]: 85.7%
Compound: Cc1cc(Nc2nn(C3CC3)c3cnc(S(=O)(=O)N4CCC(OC(=O)[C@H](C)N)CC4)cc23)ccc1F.O=C(O)C(F)(F)F

EC50 (Hepatitis B virus [32]): 300 nM
Compound: CCC(C)NS(=O)(=O)c1ccc(F)c(C(=O)Nc2ccc(F)c(F)c2)c1 (stereo not drawn)
